ChEMBL document CHEMBL2029264, “Indole-based fibrates as potential hypolipidemic and antiobesity agents” (J Med Chem, 2012)
Calls of active or inactive are those of the source. No cut-off for these calls is given here.

How the values were obtained:
Rattus norvegicus [1] = test: Antihyperlipidemic activity in HFD-induced hyperlipidemic Charles Foster rat assessed as increase in plasma HDL-triglyceride level at 100 mg/kg, po administered for 4 weeks relative to control; assay type: functional
Method in brief: (§1)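 After 4 weeks high-fat feeding plus 4 weeks daily dosing, overnight fast, retro-orbital blood into EDTA tubes. Serum split into VLDL, LDL and HDL by polyanionic precipitation; each fraction assayed for TC, PL, TG and apoprotein (mg/dL plasma). Pooled data from 6 rats/group, mean ± SD, dosed groups compared with high-fat group.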

Rattus norvegicus [2] = test: Antihyperlipidemic activity in Triton WR-1339-induced hyperlipidemic rat assessed as decrease in plasma phospholipid level at 50 mg/kg, po; assay type: functional
Method in brief: (§2)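 Separate set of Triton WR-1339-induced hyperlipidemic rats, oral doses of 50, 100 and 150 mg/kg. Plasma TC, PL, TG in mg/dL; PHLA as […]/h/mL plasma. Mean ± SD of six rats versus Triton group.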

Rattus norvegicus [3] = test: Antiobesity activity in HFD-induced hyperlipidemic Charles Foster rat assessed as decrease in body weight at 100 mg/kg, po administered for 4 weeks; assay type: functional, organism-based; design: dose 100 mg/kg
Method in brief: (§3)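 Adult male Charles Foster rats given high-fat or normal diet 4 weeks, then diet plus vehicle or daily dosing 4 more weeks, sacrificed at week 8. Body weight gain, food intake, food efficiency ratio (weight gain/food intake over the period), and mesenteric, gonadal, inguinal and perirenal fat-pad weights recorded; mean ± SD, n = 6.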

Rattus norvegicus [4] = test: Antihyperlipidemic activity in HFD-induced hyperlipidemic Charles Foster rat assessed as decrease in plasma LDL-total cholesterol level at 100 mg/kg, po administered for 4 weeks relative to control; assay type: functional; design: scale not given: the % may be the effect or the level left; method in brief: as §1
Rattus norvegicus [5] = test: Antihyperlipidemic activity in HFD-induced hyperlipidemic Charles Foster rat assessed as decrease in plasma LDL-phospholipid level at 100 mg/kg, po administered for 4 weeks relative to control; assay type: functional; design: scale not given: the % may be the effect or the level left; method in brief: as §1
Rattus norvegicus [6] = test: Antiobesity activity in HFD-induced hyperlipidemic Charles Foster rat assessed as decrease in perirenal fat-pad at 100 mg/kg, po administered for 4 weeks; assay type: functional, organism-based; design: dose 100 mg/kg; method in brief: as §3
Rattus norvegicus [7] = test: Antihyperlipidemic activity in Triton WR-1339-induced hyperlipidemic rat assessed as decrease in plasma triglyceride level at 100 mg/kg, po relative to control; assay type: functional; design: scale not given: the % may be the effect or the level left
Method in brief: (§4)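 Triton WR-1339 given to rats to induce hyperlipidemia; oral dosing. Plasma TC, PL, TG in mg/dL; PHLA as […]/h/mL plasma. Mean ± SD of six rats; Triton group compared with control, Triton plus dosed group compared with Triton group.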

Rattus norvegicus [8] = test: Antihyperlipidemic activity in HFD-induced hyperlipidemic Charles Foster rat assessed as decrease in plasma VLDL-apoprotein level at 100 mg/kg, po administered for 4 weeks relative to control; assay type: functional; design: scale not given: the % may be the effect or the level left; method in brief: as §1
Rattus norvegicus [9] = test: Antihyperlipidemic activity in HFD-induced hyperlipidemic Charles Foster rat assessed as decrease in plasma LDL-triglyceride level at 100 mg/kg, po administered for 4 weeks relative to control; assay type: functional; design: scale not given: the % may be the effect or the level left; method in brief: as §1
Rattus norvegicus [10] = test: Antiobesity activity in HFD-induced hyperlipidemic Charles Foster rat assessed as decrease in food efficacy ratio at 100 mg/kg, po administered for 4 weeks; assay type: functional, organism-based; design: dose 100 mg/kg; method in brief: as §3
Rattus norvegicus [11] = test: Antihyperlipidemic activity in po dosed Triton WR-1339-induced hyperlipidemic rat assessed as increase in PHLA; assay type: functional, organism-based; method in brief: as §4
Rattus norvegicus [12] = test: Antiobesity activity in HFD-induced hyperlipidemic Charles Foster rat assessed as decrease in gonadal fat-pad at 100 mg/kg, po administered for 4 weeks; assay type: functional, organism-based; design: dose 100 mg/kg; method in brief: as §3
Rattus norvegicus [13] = test: Antihyperlipidemic activity in HFD-induced hyperlipidemic Charles Foster rat assessed as decrease in liver phospholipid level at 100 mg/kg, po administered for 4 weeks relative to control; assay type: functional; design: scale not given: the % may be the effect or the level left
Method in brief: (§5)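 Adult male Charles Foster rats (200−225 g), high-fat diet 4 weeks, then diet plus daily dosing 4 more weeks; overnight fast, sacrifice, liver washed in cold 0.15 M KCl and held at 4 °C. Lipids extracted from liver homogenate in CHCl3/CH3OH (2:1 v/v), TC, PL and TG read in mg/g; pooled data from 6 rats/group, mean ± SD.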

Rattus norvegicus [14] = test: Antihyperlipidemic activity in HFD-induced hyperlipidemic Charles Foster rat assessed as decrease in serum phospholipid level at 100 mg/kg, po administered for 4 weeks relative to control; assay type: functional; design: scale not given: the % may be the effect or the level left
Method in brief: (§6)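 Male Charles Foster rats (200−225 g): high-fat diet 4 weeks, then diet plus daily dosing 4 weeks. Overnight fast, retro-orbital blood in EDTA (3 mg/mL blood), centrifuged to serum. TC, PL, TG in mg/dL; LCAT as nmol cholesterol released/h/L plasma. Mean ± SD; dosed groups compared with high-fat group, P by significance levels.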

Rattus norvegicus [15] = test: Antihyperlipidemic activity in HFD-induced hyperlipidemic Charles Foster rat assessed as decrease in plasma VLDL-triglyceride level at 100 mg/kg, po administered for 4 weeks relative to control; assay type: functional; design: scale not given: the % may be the effect or the level left; method in brief: as §1
Rattus norvegicus [16] = test: Antihyperlipidemic activity in Triton WR-1339-induced hyperlipidemic rat assessed as decrease in plasma total cholesterol level at 50 mg/kg, po; assay type: functional; method in brief: as §2
Rattus norvegicus [17] = test: Antihyperlipidemic activity in HFD-induced hyperlipidemic Charles Foster rat assessed as decrease in plasma LDL-apoprotein level at 100 mg/kg, po administered for 4 weeks relative to control; assay type: functional; design: scale not given: the % may be the effect or the level left; method in brief: as §1
Rattus norvegicus [18] = test: Antihyperlipidemic activity in HFD-induced hyperlipidemic Charles Foster rat assessed as increase in deoxycholic acid excretion in feces at 100 mg/kg/day, po administered for 4 weeks measured after 30 days relative to control; assay type: functional
Method in brief: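 Rats fed high-fat diet 4 weeks, then diet plus daily dosing 4 weeks. Cholic and deoxycholic acid excreted in feces measured; dosed groups compared with high-fat group, control compared with high-fat group.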

Rattus norvegicus [19] = test: Antihyperlipidemic activity in po dosed Triton WR-1339-induced hyperlipidemic rat assessed as decrease in plasma total cholesterol level; assay type: functional, organism-based; method in brief: as §4
Rattus norvegicus [20] = test: Antihyperlipidemic activity in Triton WR-1339-induced hyperlipidemic rat assessed as increase in LCAT enzyme level at 100 mg/kg, po; assay type: functional; method in brief: as §4
Rattus norvegicus [21] = test: Antihyperlipidemic activity in HFD-induced hyperlipidemic Charles Foster rat assessed as decrease in liver total cholesterol level at 100 mg/kg, po administered for 4 weeks relative to control; assay type: functional; design: scale not given: the % may be the effect or the level left; method in brief: as §5
Rattus norvegicus [22] = test: Antihyperlipidemic activity in HFD-induced hyperlipidemic Charles Foster rat assessed as decrease in plasma VLDL-total cholesterol level at 100 mg/kg, po administered for 4 weeks relative to control; assay type: functional; design: scale not given: the % may be the effect or the level left; method in brief: as §1
Rattus norvegicus [23] = test: Antihyperlipidemic activity in HFD-induced hyperlipidemic Charles Foster rat assessed as reactivation of LPL activity at 100 mg/kg, po administered for 4 weeks relative to control; assay type: functional
Method in brief: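 Male Charles Foster rats fed high-fat diet 4 weeks, then diet plus daily dosing 4 weeks. Liver homogenized (10% w/v) in cold 100 mM phosphate buffer pH 7.2; total lipolytic LPL activity read as nmol free fatty acid formed/h/mg protein; pooled data from 6 rats/group, mean ± SD.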

Rattus norvegicus [24] = test: Antihyperlipidemic activity in HFD-induced hyperlipidemic Charles Foster rat assessed as decrease in serum triglyceride level at 100 mg/kg, po administered for 4 weeks relative to control; assay type: functional; design: scale not given: the % may be the effect or the level left; method in brief: as §6
Rattus norvegicus [25] = test: Antihyperlipidemic activity in po dosed Triton WR-1339-induced hyperlipidemic rat assessed as decrease in plasma triglyceride level; assay type: functional, organism-based; method in brief: as §4
Rattus norvegicus [26] = test: Antihyperlipidemic activity in Triton WR-1339-induced hyperlipidemic rat assessed as increase in PHLA enzyme level at 50 mg/kg, po; assay type: functional; method in brief: as §2

| SMILES | Activity (Rattus norvegicus [1]) [%] | Activity (Rattus norvegicus [2]) [mg/dL] | Activity (Rattus norvegicus [3]) | Activity (Rattus norvegicus [4]) [%] | Activity (Rattus norvegicus [5]) [%] | Activity (Rattus norvegicus [6]) | Activity (Rattus norvegicus [7]) [%] | Activity (Rattus norvegicus [8]) [%] | Activity (Rattus norvegicus [9]) [%] | Activity (Rattus norvegicus [10]) | Activity (Rattus norvegicus [11]) | Activity (Rattus norvegicus [12]) | Activity (Rattus norvegicus [13]) [%] | Activity (Rattus norvegicus [14]) [%] | Activity (Rattus norvegicus [15]) [%] | Activity (Rattus norvegicus [16]) [mg/dL] | Activity (Rattus norvegicus [17]) [%] | Activity (Rattus norvegicus [18]) [%] | Activity (Rattus norvegicus [19]) | Activity (Rattus norvegicus [20]) [nmol/h/mL] | further results |
| --- | --- | --- | --- | --- | --- | --- | --- | --- | --- | --- | --- | --- | --- | --- | --- | --- | --- | --- | --- | --- | --- |
| CCOC(=O)C(C)Oc1ccc(C(c2cn(CC)c3ccccc23)c2cn(CC)c3ccccc23)cc1 (configuration not stated) | 11 | 15 | Active | 24 | 25 | Active | 25 | 26 | 21 | Active | Dose-dependent effect | Active | 28 | 24 | 24 | 16 | 25 | 28 | Dose-dependent effect | 12 | Activity (Rattus norvegicus [21]): 23%; Activity (Rattus norvegicus [22]): 21%; Activity (Rattus norvegicus [23]): 20%; Activity (Rattus norvegicus [24]): 25%; Activity (Rattus norvegicus [25]): Dose-dependent effect; percent increase (Rattus norvegicus [26]): 11% |
| CCOC(=O)CCCOc1ccc(C(c2cn(C)c3ccccc23)c2cn(C)c3ccccc23)cc1 | 14 | 16 | Active | 22 | 20 | Active | 27 | 33 | 25 | Active | Dose-dependent effect | Active | 23 | 25 | 17 | 15 | 21 | 31 | Dose-dependent effect | 15 | Activity (Rattus norvegicus [21]): 26%; Activity (Rattus norvegicus [22]): 15%; Activity (Rattus norvegicus [23]): 14%; Activity (Rattus norvegicus [24]): 27%; Activity (Rattus norvegicus [25]): Dose-dependent effect; percent increase (Rattus norvegicus [26]): 10% |
